# Test results published in ChEMBL document CHEMBL4118256, “Second Generation of Mannich Base-Type Derivatives with in Vivo Activity against Trypanosoma cruzi” (J Med Chem, 2018).
# Activity calls are given as the source filed them. The calls are words filed in the database; no cut-off is given here.
# Columns and labels:
# Mus musculus [1] = assay: (§1) Cardiotoxicity in Balb/c mouse infected with Trypanosoma cruzi MHOM/Pe/2011/Arequipa DTU 5 trypamastigotes assessed as change in ratio of creatine kinase in muscle to brain at 100 mg/kg, po once daily for 5 consecutive days starting from day 10 post infection measured on day 16 post infection by biochemical analysis relative to control; assay type: toxicity, organism-based; conditions: in vivo
# Trypanosoma cruzi [2] = assay: (§2) Antitrypanosomal activity against Trypanosoma cruzi MHOM/Pe/2011/Arequipa DTU 5 trypamastigotes infected in Balb/c mouse assessed as reduction in parasitaemia reactivation at 100 mg/kg, po pretreated once daily for 5 consecutive days starting from day 75 post infection followed by cyclophosphamide-induced immunosuppression on day 100 post infection every 4 days for a maximum of 3 doses measured up to 1 week post immunosuppression by Neubauer chamber method; assay type: functional, organism-based
# Mus musculus [3] = assay: (§3) Nephrotoxicity in Balb/c mouse infected with Trypanosoma cruzi MHOM/Pe/2011/Arequipa DTU 5 trypamastigotes assessed as change in uric acid level in serum at […], po once daily for 5 consecutive days starting from day 75 post infection measured on day 127 post infection by biochemical analysis relative to control; assay type: toxicity, organism-based; conditions: in vivo
# Mus musculus [4] = assay: as §3, with “Hepatotoxicity” for “Nephrotoxicity”, “decrease” for “change”, “ratio of serum ALT to GPT” for “uric acid”, “level” for “level in serum”; assay type: toxicity, organism-based; design: scale not given: the % may be the effect or the level left; conditions: in vivo
# Mus musculus [5] = assay: as §1, with “Hepatotoxicity” for “Cardiotoxicity”, “decrease” for “change”, “serum AST” for “creatine kinase in muscle”, “GOT level” for “brain”; assay type: toxicity, organism-based; design: scale not given: the % may be the effect or the level left; conditions: in vivo
# Mus musculus [6] = assay: as §1, with “Hepatotoxicity” for “Cardiotoxicity”, “decrease” for “change”, “total bilirubin level” for “ratio of creatine kinase in muscle to brain”; assay type: toxicity, organism-based; design: scale not given: the % may be the effect or the level left; conditions: in vivo
# Mus musculus [7] = assay: as §1, with “Hepatotoxicity” for “Cardiotoxicity”, “decrease” for “change”, “serum ALT” for “creatine kinase in muscle”, “GPT level” for “brain”; assay type: toxicity, organism-based; design: scale not given: the % may be the effect or the level left; conditions: in vivo
# Mus musculus [8] = assay: as §3, with “Hepatotoxicity” for “Nephrotoxicity”, “decrease” for “change”, “ratio of serum AST to GOT” for “uric acid”, “level” for “level in serum”; assay type: toxicity, organism-based; design: scale not given: the % may be the effect or the level left; conditions: in vivo
# Mus musculus [9] = assay: as §3, with “Hepatotoxicity” for “Nephrotoxicity”, “decrease” for “change”, “ratio of serum AST to GOT” for “uric acid”, “level” for “level in serum”, “10” for “75”; assay type: toxicity, organism-based; design: scale not given: the % may be the effect or the level left; conditions: in vivo
# Mus musculus [10] = assay: as §3, with “Hepatotoxicity” for “Nephrotoxicity”, “decrease” for “change”, “ratio of serum AST to GOT” for “uric acid”, “level” for “level in serum”, “81” for “127”; assay type: toxicity, organism-based; design: scale not given: the % may be the effect or the level left; conditions: in vivo
# Mus musculus [11] = assay: as §3, with “Hepatotoxicity” for “Nephrotoxicity”, “decrease” for “change”, “ratio of serum ALT to GPT” for “uric acid”, “level” for “level in serum”, “81” for “127”; assay type: toxicity, organism-based; design: scale not given: the % may be the effect or the level left; conditions: in vivo
# Mus musculus [12] = assay: as §1, with “serum LDH level” for “ratio of creatine kinase in muscle to brain”; assay type: toxicity, organism-based; conditions: in vivo
# Mus musculus [13] = assay: as §3, with “Hepatotoxicity” for “Nephrotoxicity”, “decrease” for “change”, “total bilirubin” for “uric acid”, “level” for “level in serum”, “81” for “127”; assay type: toxicity, organism-based; design: scale not given: the % may be the effect or the level left; conditions: in vivo
# Mus musculus [14] = assay: as §1, with “Hepatotoxicity” for “Cardiotoxicity”, “decrease” for “change”, “alkaline phosphatase level” for “ratio of creatine kinase in muscle to brain”; assay type: toxicity, organism-based; design: scale not given: the % may be the effect or the level left; conditions: in vivo
# Trypanosoma cruzi [15] = assay: as §2, with “reactivation in brain tissue” for “reactivation”, “measured on day 127” for “measured up to 1 week”, “post infection” for “post immunosuppression”, “by PCR” for “by Neubauer chamber”; assay type: functional; design: scale not given: the % may be the effect or the level left
# Method in brief: (§4)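 Necropsy on day 127 pi after oral treatment and cyclophosphamide immunosuppression. Tissue DNA was amplified by PCR targeting the ~300 bp T. cruzi SOD gene, 200 nM each primer, 30 cycles with 55.5 °C annealing. Products run on 2 % agarose; positive organs counted out of six mice.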
# Trypanosoma cruzi [16] = assay: Antitrypanosomal activity against Trypanosoma cruzi MHOM/Pe/2011/Arequipa DTU 5 epimastigotes assessed as effect on parasite glycolytic pathway by measuring increase in succinate excretion at IC25 after 72 hrs by 1H NMR method relative to control; assay type: functional
# Method in brief: (§5)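 Arequipa epimastigotes exposed at IC25 for 72 h alongside an untreated control. Excreted catabolites were analysed by 1H NMR, and each peak is reported as % variation versus the control. Three separate determinations.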
# Mus musculus [17] = assay: as §3, with “decrease” for “change”, “10” for “75”, “16” for “127”; assay type: toxicity, organism-based; design: scale not given: the % may be the effect or the level left; conditions: in vivo
# Trypanosoma cruzi [18] = assay: Antitrypanosomal activity against Trypanosoma cruzi MHOM/Pe/2011/Arequipa DTU 5 epimastigotes assessed as effect on parasite glycolytic pathway by measuring D-lactate excretion at IC25 after 72 hrs by 1H NMR method; assay type: functional, organism-based; method in brief: as §5
# Mus musculus [19] = assay: as §3, with “decrease” for “change”, “urea” for “uric acid”, “10” for “75”, “16” for “127”; assay type: toxicity, organism-based; design: scale not given: the % may be the effect or the level left; conditions: in vivo
# Trypanosoma cruzi [20] = assay: Antitrypanosomal activity against Trypanosoma cruzi MHOM/Pe/2011/Arequipa DTU 5 epimastigotes assessed as effect on parasite glycolytic pathway by measuring ethanol excretion at IC25 after 72 hrs by 1H NMR method; assay type: functional, organism-based; method in brief: as §5
# Mus musculus [21] = assay: as §3, with “10” for “75”; assay type: toxicity, organism-based; conditions: in vivo
# Mus musculus [22] = assay: as §3, with “urea” for “uric acid”, “10” for “75”; assay type: toxicity, organism-based; conditions: in vivo
# Mus musculus [23] = assay: as §3, with “decrease” for “change”, “urea” for “uric acid”, “81” for “127”; assay type: toxicity, organism-based; design: scale not given: the % may be the effect or the level left; conditions: in vivo
# Trypanosoma cruzi [24] = assay: Antitrypanosomal activity against Trypanosoma cruzi MHOM/Pe/2011/Arequipa DTU 5 epimastigotes assessed as effect on parasite glycolytic pathway by measuring acetate excretion at IC25 after 72 hrs by 1H NMR method; assay type: functional, organism-based; method in brief: as §5
# Trypanosoma cruzi [25] = assay: as §2, with “reactivation in muscle tissue” for “reactivation”, “measured on day 127” for “measured up to 1 week”, “post infection” for “post immunosuppression”, “by PCR” for “by Neubauer chamber”; assay type: functional; design: scale not given: the % may be the effect or the level left
# Mus musculus [26] = assay: as §3, with “decrease” for “change”, “81” for “127”; assay type: toxicity, organism-based; design: scale not given: the % may be the effect or the level left; conditions: in vivo
# Trypanosoma cruzi [27] = assay: Antitrypanosomal activity against Trypanosoma cruzi MHOM/Pe/2011/Arequipa DTU 5 epimastigotes assessed as effect on parasite glycolytic pathway by measuring L-alanine excretion at IC25 after 72 hrs by 1H NMR method; assay type: functional, organism-based; method in brief: as §5
# Mus musculus [28] = assay: as §3, with “decrease” for “change”, “urea” for “uric acid”; assay type: toxicity, organism-based; design: scale not given: the % may be the effect or the level left; conditions: in vivo
# Trypanosoma cruzi [29] = assay: as §2, with “reactivation in adipose tissue” for “reactivation”, “at 20” for “at 100”, “measured on day 127” for “measured up to 1 week”, “post infection” for “post immunosuppression”, “by PCR” for “by Neubauer chamber”; assay type: functional; design: scale not given: the % may be the effect or the level left; conditions: pooled result: one value given for 9 cell lines, strains, targets or settings; method in brief: as §4
SMILES,Activity (Mus musculus [1]),Activity (Trypanosoma cruzi [2]),Activity (Mus musculus [3]),Activity (Mus musculus [4]),Activity (Mus musculus [5]),Activity (Mus musculus [6]),Activity (Mus musculus [7]),Activity (Mus musculus [8]),Activity (Mus musculus [9]),Activity (Mus musculus [10]),Activity (Mus musculus [11]),Activity (Mus musculus [12]),Activity (Mus musculus [13]),Activity (Mus musculus [14]),Activity (Trypanosoma cruzi [16]),Activity (Mus musculus [17]),Activity (Trypanosoma cruzi [18]),Activity (Mus musculus [19]),Activity (Trypanosoma cruzi [20]),Activity (Mus musculus [21]),further results
COc1ccc(C(=O)CCN2CCN(c3ccc(F)cc3)CC2)cc1,< 10%,Active,< 10%,<= 10%,<= 30%,<= 10%,<= 30%,<= 20%,<= 10%,<= 10%,<= 30%,< 10%,<= 10%,<= 20%,,,,,,,
COc1ccc(C(=O)CCN2CCN(c3ccc(Cl)cc3)CC2)cc1,,,< 10%,<= 10%,<= 20%,<= 10%,<= 20%,<= 20%,<= 10%,<= 20%,<= 30%,,<= 20%,<= 10%,200%,<= 30%,inactive,<= 30%,inactive,< 10%,Activity (Trypanosoma cruzi [15]): 78%; Activity (Mus musculus [22]): < 10%; Activity (Mus musculus [23]): <= 30%; Activity (Trypanosoma cruzi [24]): inactive; Activity (Trypanosoma cruzi [25]): 78%; Activity (Mus musculus [26]): <= 30%; Activity (Trypanosoma cruzi [27]): inactive
COc1ccc(C(=O)CCN2CCN(c3ccc([N+](=O)[O-])cc3)CC2)cc1,< 10%,Active,,,,,,,,,,< 10%,,,>20%,<= 20%,inactive,<= 20%,inactive,< 10%,Activity (Mus musculus [22]): < 10%; Activity (Mus musculus [23]): <= 10%; Activity (Trypanosoma cruzi [24]): inactive; Activity (Mus musculus [26]): <= 30%; Activity (Trypanosoma cruzi [27]): inactive; Activity (Mus musculus [28]): <= 10%
O=C(Cn1ccnc1[N+](=O)[O-])NCc1ccccc1 [BENZNIDAZOLE],,,,,,,,,,,,,,,,,,,,,Activity (Trypanosoma cruzi [29]): 55%
